15 compounds from ChEMBL document CHEMBL5321249, “Appraisal of Fungus-Derived Xanthoquinodins as Broad-Spectrum Anti-Infectives Targeting Phylogenetically Diverse Human Pathogens” (J Nat Prod, 2023) can be followed below.

One data set relates to Cryptosporidium parvum. In words: Antiparasitic activity against Nanoluciferase-tagged Cryptosporidium parvum infected in human HCT-8 cells assessed as inhibition of parasite growth incubated for 48 hrs by NanoGlo luciferase reagent based assay. In kind it is functional, organism-based. The conditions noted are these: HCT-8, 48 h. The gist of the method: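 HCT-8 cells grown 48 h to 50–75% confluence; calf-propagated oocysts activated 15 min in 10% bleach at room temperature, DPBS-washed, 5 × 10^3 per well in RPMI-1640 with 10% heat-inactivated FBS and penicillin-streptomycin plus graded compound, 48 h at 37 °C, 5% CO2. Lysed monolayers read with Nano-Glo; growth relative to infected untreated wells, no-parasite background; variable-slope sigmoidal EC50.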

The test system of the next data set is Plasmodium falciparum. Description: Antimalarial activity against asynchronous Plasmodium falciparum Dd2 infected in human A+ erythrocytes incubated for 72 hrs by SYBR Green I dye based assay. In kind it is functional, organism-based. The conditions noted are these: Dd2, Erythrocyte.
A further data set relates to Trichomonas vaginalis. Description: Antiparasitic activity against Trichomonas vaginalis Donne PRA-98 incubated for 17 hrs by glutaraldehyde/propidium iodide/acridine orange staining based high-content imaging analysis. In kind it is functional, organism-based. Conditions: Donne PRA-98, 17 h.
Data set [1] in a line: Cytotoxicity against human HepG2 cells incubated for 48 hrs by MTS based assay. It is filed as toxicity, cell-based. (Formazan colour is commonly taken as a measure of viable cells.)
The nature of data set [2]: Selectivity index, ratio of EC50 for cytotoxicity against human HepG2 cells to EC50 for antimalarial activity against asynchronous Plasmodium falciparum Dd2 infected in human A+ erythrocytes. It is filed as toxicity, cell-based. Conditions: read-out: Ratio EC50. The gist of the method: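 SI is HepG2 EC50 over P. falciparum Dd2 EC50. Asynchronous-stage parasites were assayed by SYBR Green I fluorescence with chloroquine-treated and untreated controls, and EC50 came from dose–response fits. HepG2 cytotoxicity used an MTS absorbance assay in triplicate up to 25 μM, with a 5% Triton X-100 zero-viability control and a no-treatment control.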

In another data set the test system is Mycoplasma genitalium. Description: Antibacterial activity against Mycoplasma genitalium G37 assessed as bacterial growth inhibition incubated for 6 to 7 days by microbroth dilution assay. In kind it is functional, organism-based. Conditions: Mycoplasmoides genitalium. The gist of the method:
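M. genitalium G37 from frozen stock grown 2 days in SP-4 broth at 37 °C, 5% CO2, to log phase; 0.45 μm-filtered, diluted 1:200 in SP-4 with 7.5% FBS, ~10^4 CFU per well with 2-fold serial compound dilutions in triplicate.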
(In general: Dilution methods test growth across graded concentrations, often in twofold steps.)

Data set [3] in a line: Selectivity index, ratio of EC50 for cytotoxicity against human HepG2 cells to EC50 for antibacterial activity against Mycoplasma genitalium G37. In kind it is cell-based. Conditions: read-out: Ratio EC50. An outline of the steps:
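SI is HepG2 EC50 over M. genitalium G37 EC50. G37 (~10^4 CFU/well) was grown in SP-4 broth with 7.5% FBS against 2-fold serial dilutions in triplicate for 6–7 days at 37 °C, 5% CO2. Genomes were quantified by 16S rRNA qPCR against untreated wells. HepG2 cytotoxicity used an MTS assay in triplicate, maximum 25 μM, with Triton X-100-lysed and untreated controls.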

Data set [4] is described as follows: Selectivity index, ratio of EC50 for cytotoxicity against human HepG2 cells to EC50 for antiparasitic activity against Trichomonas vaginalis Donne PRA-98. It is filed as toxicity, cell-based. The conditions noted are these: read-out: Ratio EC50. An outline of the steps:
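Trichomonads (4 × 10^4 per well) under microaerophilic conditions were treated with compound at no more than 0.5% DMSO for 17 h. Cells were then fixed with glutaraldehyde, propidium iodide and acridine orange, shaken, incubated 3 h at 37 °C, and counted by high-content imaging.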

A short description of data set [5]: Selectivity index, ratio of EC50 for cytotoxicity against human HepG2 cells to EC50 for antiparasitic activity against Nanoluciferase-tagged Cryptosporidium parvum infected in human HCT-8 cells assessed as inhibition of parasite growth. The conditions noted are these: read-out: Ratio EC50. It is filed as toxicity, cell-based. The gist of the method: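 For the parasite, 5 × 10^3 bleach-activated Nanoluciferase-tagged oocysts per well infected HCT-8 monolayers at 50–75% confluence in RPMI-1640 with 10% FBS. They were incubated 48 h at 37 °C, 5% CO2, then lysed for luminescence. Growth was expressed as percent of infected untreated wells and fitted by variable-slope sigmoidal dose–response.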

SMILES strings stand for the structures.

`CCOc1ccc2cc(-c3nn(CC4CCN(C)CC4)c4ncnc(N)c34)ccc2c1`: the EC50 with Cryptosporidium parvum was determined as 1.1 µM.

In the case of `Cc1cc(O)c2c(c1)[C@@H]([C@H]1c3cc(C)cc(O)c3C(=O)c3c(O)cc(O)cc31)c1cc(O)cc(O)c1C2=O`, the EC50 is 1.65 µM in the data set with Plasmodium falciparum, > 10 µM in the data set with Trichomonas vaginalis, > 7.2 µM with Cryptosporidium parvum and > 10 µM with Mycoplasma genitalium. Moreover, in data set [1], the EC50 at 48 h came to 13.8 µM. In addition, the selectivity ratio in data set [2] amounted to 8.6.

As to `COC(=O)[C@]1([C@@H]2CCC(=O)O2)CC(=O)c2c(cc3c(c2O)[C@@H]2C=C[C@@]4(C3)C(=O)c3cc(C)cc(O)c3C(=O)[C@]4(O)C2=O)O1`, the EC50 in the data set with Plasmodium falciparum is > 5 µM; with Trichomonas vaginalis, > 10 µM; in the data set with Cryptosporidium parvum, > 6 µM; in the data set with Mycoplasma genitalium, > 10 µM. Also, the EC50 at 48 h in data set [1] was > 25 µM.

Consider `COC(=O)[C@@]12Oc3cc4c(c(O)c3C(=O)C1=C(O)CC[C@@H]2O)[C@@H]1C=C[C@@]2(C4)C(=O)c3cc(C)cc(O)c3C(=O)[C@]2(O)C1=O`, for which the EC50 is > 5 µM in the data set on Plasmodium falciparum, > 10 µM with Trichomonas vaginalis, > 10 µM in the data set on Cryptosporidium parvum and > 10 µM with Mycoplasma genitalium. Moreover, the EC50 at 48 h in data set [1] is > 25 µM.

As for `COC(=O)[C@]1([C@@H](O)CCC(=O)O)CC(=O)c2c(cc3c(c2O)[C@@H]2C=C[C@@]4(C3)C(=O)c3cc(C)cc(O)c3C(O)=C4C2=O)O1`, the EC50 in the data set on Plasmodium falciparum was > 5 µM; with Trichomonas vaginalis, > 10 µM; in the data set with Cryptosporidium parvum it was > 10 µM; in the data set with Mycoplasma genitalium it was > 10 µM. Moreover, in data set [1], the EC50 at 48 h was > 25 µM.

Turning to `COC(=O)[C@]1([C@@H]2CCC(=O)O2)CC(=O)c2c(O)cc(C)cc2O1`, the EC50 with Plasmodium falciparum was > 5 µM; with Trichomonas vaginalis, > 10 µM; in the data set on Cryptosporidium parvum, > 40 µM; with Mycoplasma genitalium, > 10 µM. In data set [1], the EC50 at 48 h was > 25 µM.

On to `COC(=O)[C@]1([C@@H](O)CCC(=O)O)CC(=O)c2c(cc3c(c2O)[C@@H]2C=C[C@@]4(C3)C(=O)c3cc(C)cc(O)c3C(=O)[C@]4(O)C2=O)O1`, for which the EC50 in the data set on Plasmodium falciparum is > 5 µM; in the data set with Trichomonas vaginalis it was > 10 µM; in the data set with Cryptosporidium parvum, > 10 µM; with Mycoplasma genitalium, > 10 µM. Moreover, the EC50 at 48 h in data set [1] is > 25 µM.

Consider `COC(=O)[C@@]12Oc3cc4c(c(O)c3C(=O)[C@]1(O)C(=O)CC[C@@H]2O)[C@@H]1C=C[C@@]2(C4)C(=O)c3cc(C)cc(O)c3C(=O)[C@]2(O)C1=O`, for which the concentration for a half-maximal effect (EC50) with Plasmodium falciparum is > 5 µM; in the data set on Trichomonas vaginalis, > 10 µM; with Cryptosporidium parvum, > 10 µM; with Mycoplasma genitalium it was > 10 µM. Moreover, the EC50 at 48 h in data set [1] is > 25 µM.

Regarding `COC(=O)[C@]12Oc3c(c(O)cc4c3[C@@H]3C=C[C@@]5(C4)C(=O)c4cc(C)cc(O)c4C(=O)[C@]5(O)C3=O)C(=O)C1=C(O)CC[C@@H]2O`, the EC50 in the data set with Plasmodium falciparum is > 5 µM; in the data set on Trichomonas vaginalis it was > 10 µM; in the data set with Cryptosporidium parvum, > 10 µM; in the data set with Mycoplasma genitalium, > 10 µM. The EC50 at 48 h in data set [1] is > 25 µM.

As to `Cc1cc(O)c2c(c1)[C@@H]([C@@H]1c3cc(C)cc(O)c3C(=O)c3c(O)cc(O)cc31)c1cc(O)cc(O)c1C2=O` (relative stereo), the EC50 with Plasmodium falciparum was 1.12 µM; in the data set on Trichomonas vaginalis, > 10 µM; with Cryptosporidium parvum, > 2.4 µM; in the data set on Mycoplasma genitalium it was > 10 µM. The compound further came in with an EC50 at 48 h in data set [1] of 10.2 µM. In [2], the selectivity ratio was determined as 9.1.

For the compound `CC[C@H]1OC(=O)[C@H](C)[C@@H](O[C@H]2C[C@@](C)(OC)[C@@H](O)[C@H](C)O2)[C@H](C)[C@@H](O[C@@H]2O[C@H](C)C[C@H](N(C)C)[C@H]2O)[C@](C)(O)C[C@@H](C)CN(C)[C@H](C)[C@@H](O)[C@]1(C)O` [AZITHROMYCIN], the EC50 in the data set on Mycoplasma genitalium amounted to 0.0005 µM.

The compound `Cc1ncc([N+](=O)[O-])n1CCO` [METRONIDAZOLE] yielded an EC50 in the data set on Trichomonas vaginalis of 3.5 µM.

In the case of `COC(=O)[C@@]12Oc3cc4c(c(O)c3C(=O)C1=C(O)CC[C@@H]2O)[C@@H]1C=C[C@@]2(C4)C(=O)c3cc(C)cc(O)c3C(O)=C2C1=O` [XANTHOQUINODIN A1], the selectivity ratio in data set [3] was > 62.5; in data set [4], > 6.4; in [2], > 86; in data set [5] it was > 4.8. Also, the EC50 is 0.29 µM in the data set with Plasmodium falciparum, 3.9 µM in the data set with Trichomonas vaginalis, 5.2 µM in the data set on Cryptosporidium parvum and 0.13 µM with Mycoplasma genitalium. Further, the EC50 at 48 h in [1] was > 25 µM.

Turning to `COC(=O)[C@]12Oc3cc4c(c(O)c3C(=O)C1=C(O)CC[C@@H]2O)[C@@H]1C=C[C@@]2(C4)C(=O)c3cc(C)cc(O)c3C(O)=C2C1=O` [XANTHOQUINODIN A2], the selectivity ratio was > 125 in [3], > 3.7 in data set [4], > 50 in data set [2] and > 7.1 in data set [5]. Moreover, the EC50 in the data set on Plasmodium falciparum came to 0.5 µM; with Trichomonas vaginalis, 6.8 µM; with Cryptosporidium parvum it was 3.5 µM; in the data set with Mycoplasma genitalium, 0.12 µM. For the same compound, in data set [1], the EC50 at 48 h was > 25 µM.

For `COC(=O)[C@]1([C@@H]2CCC(=O)O2)CC(=O)c2c(cc3c(c2O)[C@@H]2C=C[C@@]4(C3)C(=O)c3cc(C)cc(O)c3C(O)=C4C2=O)O1` [XANTHOQUINODIN A3], the EC50 in the data set with Plasmodium falciparum was > 5 µM; with Trichomonas vaginalis, > 10 µM. In [1], the EC50 at 48 h was > 25 µM.

By EC50 is commonly meant the concentration at which the effect is half-maximal.
